pKi: −log10 of the molar value.
Key:
Coagulation factor XI = Coagulation factor XI (Homo sapiens, UniProt P03951); test: Inhibition of human coagulation factor 11a using p-nitroaniline as substrate assessed as substrate hydrolysis by spectrophotometrically
Procedure, shortened: (§1)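 Purified human enzymes; reaction started by adding enzyme to substrate with or without inhibitor, excess substrate and inhibitor over enzyme, 1% DMSO, room temperature, 10–120 min. pNA read at 405 nm. FXIa, FXIIa and chymotrypsin in HEPES pH 7.4 with NaCl, KCl and PEG; FXa and kallikrein in phosphate pH 7.5; FVIIa in HEPES with CaCl2. IC50 from duplicates over 8–11 concentrations, converted to Ki assuming competitive inhibition.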

Coagulation factor VII = biological target: T1, Coagulation factor VII (Homo sapiens, UniProt P08709); test: Inhibition of human coagulation factor 7a using H-(D)-Ile-Pro-Arg-pNA as substrate by spectrophotometric analysis; procedure, shortened: as §1
T1 sequence (P08709 whole entry): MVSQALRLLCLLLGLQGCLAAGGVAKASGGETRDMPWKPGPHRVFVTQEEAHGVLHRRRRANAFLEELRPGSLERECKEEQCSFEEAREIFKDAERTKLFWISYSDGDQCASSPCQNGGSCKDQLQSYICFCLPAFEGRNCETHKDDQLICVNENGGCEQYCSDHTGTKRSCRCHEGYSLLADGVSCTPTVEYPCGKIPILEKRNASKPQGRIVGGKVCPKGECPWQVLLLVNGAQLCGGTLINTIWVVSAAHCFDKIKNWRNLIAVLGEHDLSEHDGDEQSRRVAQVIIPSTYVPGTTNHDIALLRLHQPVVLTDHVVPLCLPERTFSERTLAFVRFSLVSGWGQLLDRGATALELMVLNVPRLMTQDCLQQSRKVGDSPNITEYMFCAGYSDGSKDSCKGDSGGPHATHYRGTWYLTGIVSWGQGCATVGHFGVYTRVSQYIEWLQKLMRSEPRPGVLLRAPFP

Coagulation factor X = Coagulation factor X (Homo sapiens, UniProt P00742); test: Inhibition of human coagulation factor 10a using N-benzoyl-Ile-Glu-(OH, OMe)-Gly-Arg-pNA as substrate by spectrophotometric analysis; procedure, shortened: as §1
Chain of Coagulation factor X (P00742 41-179 limits assumed): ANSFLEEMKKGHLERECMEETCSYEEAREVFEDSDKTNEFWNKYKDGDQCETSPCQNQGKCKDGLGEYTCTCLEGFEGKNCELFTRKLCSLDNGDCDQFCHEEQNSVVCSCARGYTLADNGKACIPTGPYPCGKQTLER
Chain of Coagulation factor X (P00742 235-488 limits assumed): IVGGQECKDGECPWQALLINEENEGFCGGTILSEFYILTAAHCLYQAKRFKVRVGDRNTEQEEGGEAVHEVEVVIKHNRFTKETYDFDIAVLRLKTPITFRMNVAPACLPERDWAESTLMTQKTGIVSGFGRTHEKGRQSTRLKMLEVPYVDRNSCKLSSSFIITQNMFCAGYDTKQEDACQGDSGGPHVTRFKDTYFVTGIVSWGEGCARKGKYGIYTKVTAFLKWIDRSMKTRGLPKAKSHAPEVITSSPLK

Plasma kallikrein = Plasma kallikrein (Homo sapiens, UniProt P03952); test: Inhibition of human plasma kallikrein using H-D-Pro-Phe-Arg-pNA as substrate; procedure, shortened: as §1
Chain of Plasma kallikrein (P03952 20-390 limits assumed): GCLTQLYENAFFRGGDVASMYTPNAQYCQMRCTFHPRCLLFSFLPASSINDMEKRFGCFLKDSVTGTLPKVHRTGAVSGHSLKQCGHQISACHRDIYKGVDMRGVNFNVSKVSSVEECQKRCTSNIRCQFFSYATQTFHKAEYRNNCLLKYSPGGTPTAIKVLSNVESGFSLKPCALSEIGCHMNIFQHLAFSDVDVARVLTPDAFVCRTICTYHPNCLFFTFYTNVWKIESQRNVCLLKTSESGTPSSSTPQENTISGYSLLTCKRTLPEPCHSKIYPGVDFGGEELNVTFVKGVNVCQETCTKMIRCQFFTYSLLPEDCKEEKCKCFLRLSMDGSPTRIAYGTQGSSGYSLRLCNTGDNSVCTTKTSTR
Chain of Plasma kallikrein (P03952 391-638 limits assumed): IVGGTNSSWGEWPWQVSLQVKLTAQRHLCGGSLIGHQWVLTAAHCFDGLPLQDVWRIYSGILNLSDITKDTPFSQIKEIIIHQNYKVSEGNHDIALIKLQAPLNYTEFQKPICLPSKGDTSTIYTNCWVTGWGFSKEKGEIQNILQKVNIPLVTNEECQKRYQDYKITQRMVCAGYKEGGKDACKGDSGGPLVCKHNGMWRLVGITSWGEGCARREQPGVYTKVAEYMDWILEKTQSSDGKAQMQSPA

[1] = Anticoagulant activity in healthy human plasma assessed as concentration required to 2 fold prolong clotting time by aPTT assay; type: functional
Procedure, shortened: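 Citrated human plasma from healthy volunteers (one-tenth volume 0.11 M buffered citrate; spun 2000g, 10 min, kept on ice). Inhibitor from 10 mM DMSO stock, diluted in plasma, up to seven concentrations. aPTT with Alexin: plasma warmed 1 min at 37 °C, reagent added, CaCl2 2 min later. Duplicates, as ratio to baseline. EC2x by linear interpolation, as total plasma concentration.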

[2] = Solubility of the compound in 100 mM phosphate buffer at pH 7.4; type: physicochemical
Procedure, shortened: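 Solubility of the amorphous bis-HCl salt in 100 mM phosphate buffer, pH 7.4.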

Oryctolagus cuniculus = test: Antithrombotic activity in iv dosed New Zealand male rabbit AV-shunt thrombosis model assessed as inhibition of thrombus formation infused at 1 mg/kg/hr; type: functional; details: read-out: ID50 (the source's name)

Chain of Coagulation factor XI (P03951 19-387 limits assumed): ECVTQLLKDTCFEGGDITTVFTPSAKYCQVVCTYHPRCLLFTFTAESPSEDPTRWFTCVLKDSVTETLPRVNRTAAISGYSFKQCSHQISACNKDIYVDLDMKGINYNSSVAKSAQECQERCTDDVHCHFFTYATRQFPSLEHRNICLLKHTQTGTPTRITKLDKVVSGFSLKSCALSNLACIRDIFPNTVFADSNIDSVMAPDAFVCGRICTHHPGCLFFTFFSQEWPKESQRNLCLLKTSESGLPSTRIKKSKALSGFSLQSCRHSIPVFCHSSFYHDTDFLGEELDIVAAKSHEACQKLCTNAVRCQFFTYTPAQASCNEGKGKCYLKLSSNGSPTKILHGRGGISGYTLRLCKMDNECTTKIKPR
Chain of Coagulation factor XI (P03951 388-625 limits assumed): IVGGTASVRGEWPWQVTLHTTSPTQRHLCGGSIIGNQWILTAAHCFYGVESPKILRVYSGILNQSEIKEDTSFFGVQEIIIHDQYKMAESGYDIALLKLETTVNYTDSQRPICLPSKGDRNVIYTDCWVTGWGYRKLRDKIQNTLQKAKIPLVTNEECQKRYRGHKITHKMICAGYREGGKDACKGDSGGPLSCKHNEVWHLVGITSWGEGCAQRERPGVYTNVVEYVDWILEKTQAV

SMILES	pKi (Coagulation factor XI)	pKi (Coagulation factor VII)	pKi (Coagulation factor X)	pKi (Plasma kallikrein)	solubility [2] [µg/mL]	2aPTT [1] [µM]	ED50 (Oryctolagus cuniculus) [mg/kg]
COC(=O)c1ccc(-c2c[nH]c([C@H](Cc3ccccc3)NC(=O)[C@H]3CC[C@H](CN)CC3)n2)cc1	6.10	< 4.96	< 5.09	5.72			
NC[C@H]1CC[C@H](C(=O)N[C@@H](Cc2ccccc2)c2nc(-c3ccc(C(N)=O)cc3)c(Br)[nH]2)CC1.O=C(O)C(F)(F)F	8.05	< 4.96	< 5.09	7.35		10	
NC[C@H]1CC[C@H](C(=O)N[C@@H](Cc2ccccc2)c2nc(-c3ccc(C(N)=O)cc3)c(F)[nH]2)CC1.O=C(O)C(F)(F)F	8.52	< 4.87	5.86	8.10		2	
CC(C)CC(=O)Nc1cc(-c2ccc(C(N)=O)cc2C(=O)O)cc([C@@H]2C[C@](C)(c3ccccc3)c3cc(C(=N)N)ccc3N2)c1	9.70	6.20	6.47	8.70		2	
NC[C@H]1CC[C@H](C(=O)N[C@@H](Cc2ccccc2)c2nc(-c3ccc(CC(N)=O)cc3)c[nH]2)CC1 (mixture of isomers)	6.40	< 4.96	< 5.09	5.88			
CNC(=O)c1ccc(-c2c[nH]c([C@H](Cc3ccccc3)NC(=O)[C@H]3CC[C@H](CN)CC3)n2)cc1	6.46	< 4.96	< 5.09	6.66			
NC[C@H]1CC[C@H](C(=O)N[C@@H](Cc2ccccc2)c2nc(-c3ccc(C(N)=O)cc3)c(Cl)[nH]2)CC1.O=C(O)C(F)(F)F	8.40	< 4.96	< 5.05	7.70		6	
NC[C@H]1CC[C@H](C(=O)N[C@@H](Cc2ccccc2)c2nc(-c3ccc(CC(=O)O)cc3)c[nH]2)CC1	6.82	< 4.96	< 5.09	6.12			
NC[C@H]1CC[C@H](C(=O)N[C@@H](Cc2ccccc2)c2nc(-c3ccc4c(N)n[nH]c4c3)c(F)[nH]2)CC1.O=C(O)C(F)(F)F	9.52	5.21	< 5.09	8.70		0.5	
Cl.NC[C@H]1CC[C@H](C(=O)N[C@@H](Cc2ccccc2)c2nc(-c3ccc4c(N)n[nH]c4c3)c(Cl)[nH]2)CC1					946		0.6
NC[C@H]1CC[C@H](C(=O)N[C@@H](Cc2ccccc2)c2nc(-c3ccc(C(N)=O)cc3)c[nH]2)CC1.O=C(O)C(F)(F)F	7.52	< 4.96	< 5.05	7.22		>40	
CCOC(=O)Cc1ccc(-c2c[nH]c([C@H](Cc3ccccc3)NC(=O)[C@H]3CC[C@H](CN)CC3)n2)cc1	6.31	< 4.96	< 5.09	5.87			
NC[C@H]1CC[C@H](C(=O)N[C@@H](Cc2ccccc2)c2nc(-c3ccc4c(N)n[nH]c4c3)c[nH]2)CC1.O=C(O)C(F)(F)F	8.52	< 4.96	< 5.09	7.30		2	
CCOC(=O)Cc1cccc(-c2c[nH]c([C@H](Cc3ccccc3)NC(=O)[C@H]3CC[C@H](CN)CC3)n2)c1	6.20	< 4.96	< 5.09	5.83			
CN(C)C(=O)c1ccc(-c2c[nH]c([C@H](Cc3ccccc3)NC(=O)[C@H]3CC[C@H](CN)CC3)n2)cc1	5.54	< 4.96	< 5.09	5.28			
NC[C@H]1CC[C@H](C(=O)N[C@@H](Cc2ccccc2)c2nc(-c3ccc(S(N)(=O)=O)cc3)c[nH]2)CC1	5.87	< 4.96	< 5.09	5.26			

The next lines start with results.

pKi (Coagulation factor XI)	pKi (Coagulation factor VII)	pKi (Coagulation factor X)	pKi (Plasma kallikrein)	solubility [2] [µg/mL]	SMILES	2aPTT [1] [µM]	ED50 (Oryctolagus cuniculus) [mg/kg]
6.23	< 4.96	< 5.09	5.42		NC[C@H]1CC[C@H](C(=O)N[C@@H](Cc2ccccc2)c2nc(-c3ccc(C(=O)O)cc3)c[nH]2)CC1 (mixture of isomers)		
5.79			5.35		NC[C@H]1CC[C@H](C(=O)N[C@@H](Cc2ccccc2)c2c[nH]c(-c3ccccc3)n2)CC1		
6.01			5.65		NC[C@H]1CC[C@H](C(=O)N[C@@H](Cc2ccccc2)c2nc(-c3ccccc3)n[nH]2)CC1		
5.84			5.46		NC[C@H]1CC[C@H](C(=O)N[C@@H](Cc2ccccc2)c2ncc(-c3ccccc3)o2)CC1		
5.16			5.30		NC[C@H]1CC[C@H](C(=O)N[C@@H](Cc2ccccc2)c2cc(-c3ccccc3)n[nH]2)CC1		
6.56	< 4.96	< 5.09	6.04		NC[C@H]1CC[C@H](C(=O)N[C@@H](Cc2ccccc2)c2nc(-c3cccc(CC(=O)O)c3)c[nH]2)CC1		
6.26	< 4.96	< 5.09	5.72		NC[C@H]1CC[C@H](C(=O)N[C@@H](Cc2ccccc2)c2nc(-c3cccc(CC(N)=O)c3)c[nH]2)CC1		
5.96	< 4.96	< 5.09	6.04		NC[C@H]1CC[C@H](C(=O)N[C@@H](Cc2ccccc2)c2nc(-c3cccc(C(N)=O)c3)c[nH]2)CC1		
5.51			5.32		NC[C@H]1CC[C@H](C(=O)N[C@@H](Cc2ccccc2)c2nn(-c3ccccc3)c(=O)[nH]2)CC1		
6.92	< 4.96	< 5.09	6.48		NC[C@H]1CC[C@H](C(=O)N[C@@H](Cc2ccccc2)c2nc(-c3ccccc3)c[nH]2)CC1.O=C(O)C(F)(F)F	>40	
6.64	< 4.96	< 5.09	6.03		N#Cc1ccc(-c2c[nH]c([C@H](Cc3ccccc3)NC(=O)[C@H]3CC[C@H](CN)CC3)n2)cc1		
5.95	< 4.96	< 5.09	5.93		N#Cc1cccc(-c2c[nH]c([C@H](Cc3ccccc3)NC(=O)[C@H]3CC[C@H](CN)CC3)n2)c1		

Source: ChEMBL document CHEMBL3351269, “Phenylimidazoles as potent and selective inhibitors of coagulation factor XIa with in vivo antithrombotic activity” (J Med Chem, 2014)
